# Laboratory results: publication PMC8600646 (ACS Omega, 2021)
# Where “and” joins values, the source holds several entries; their conditions need not be identical. Identical values can stand only once. Like-named read-outs stand apart in the source and are kept apart here.
# Experiments:
# [1] = cited from earlier work
# [2] = for 3,4-dimethylbenzenesulfonate; cited from earlier work
# [3] = Viscosity measurements of hydrotrope solutions; assay type: physicochemical; details: 20 wt % hydrotrope in 1 M KCl, rotational rheometer
# Method in brief: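 Rotational rheometer with concentric cylinder geometry over shear rates of 10 to 100/s. Solutions tested: 1 M KCl, 20 wt % NaXS and 20 wt % NapTS.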
# [4] = Electrochemical impedance spectroscopy; assay type: physicochemical
# Method in brief: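 Glassy carbon rotating disk (5 mm; 0.196 cm2) with Ag/AgCl reference and Pt wire counter; polished as for CV. Solutions hold 1 mM reduced radical plus 1 mM oxidised form, made by bulk electrolysis at 0.75 V vs Ag/AgCl for 5–10 h. Run at open-circuit potential, 2500 rpm, 10 mV amplitude, 0.5–100000 Hz. Rct comes from a Nyquist fit, then j0, then k0 assuming α = 0.5.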
# [5] = Hydraulic radius calculated with the Stokes-Einstein equation; assay type: physicochemical; details: from Dred CV, 298K
# Method in brief: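 Stokes–Einstein estimate that uses Dred from the CV fits, the measured solution viscosity and T = 298 K. Viscosities come from a concentric-cylinder rotational rheometer (KCl-based solutions) or a calibrated Ubbelohde glass viscometer (1 M H2SO4 and 15 wt % proline).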
# [6] = Linear sweep voltammetry with rotating disk electrode; assay type: physicochemical; details: for Dox (LSV): oxidized species
# Cyclic voltammetry = assay type: physicochemical; details: for Dred (CV): 1 mM; for Dox (CV): oxidized species
# Method in brief: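 Three-electrode cell: 3 mm glassy carbon working electrode (0.0707 cm2), Ag/AgCl in 3 M KCl reference, Pt wire counter. Electrode polished with 0.05 μm alumina and rinsed with water and methanol. Nitroxide starts at 1 mM; hydrotrope electrolytes readjusted to pH 7.0 (HCl) or, for the disulfonate, to about 0 (H2SO4). Triplicate CVs at 0.001–1 V/s, three cycles per rate.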
# [7] = cited from earlier work; for Dred, previously reported: aqueous solution
compound,measurement,setting,value
"Oc1ccc(O)cc1 [hydroquinone, benzene-1,4-diol, reference compound]",solubility,"[1]; deionized water, 4.0 M urea",1.5 M
sodium xylenesulfonate [NaXS],pKA,[2],10.36
same,viscosity of solution,[3],1.8 × 10^–3 Pa·s
"Cc1cc2nc3c(=O)[nH]c(=O)nc-3n(C[C@H](O)[C@H](O)[C@H](O)COP(=O)(O)O)c2cc1C [FMN, riboflavin-5′-monophosphate]",aqueous solubility,"[1]; 1.0 M KOH, no hydrotrope",0.1 M
"CC1(C)CC(O)CC(C)(C)N1[O] [4-OH-TEMPO, 4-OH-TEMPO free radical]",standard rate constant k0 (EIS),"[4]; 1 M KCl, no hydrotrope",0.08 ± 0.00 cm/s
same,standard rate constant k0 (EIS),[4]; 20 wt % NaXS in 1 M KCl,0.29 ± 0.11 cm/s
same,standard rate constant k0 (EIS),[4]; 20 wt % NapTS in 1 M KCl,0.12 ± 0.01 cm/s
same,hydraulic radius,[5]; 20 wt % NaXS,3.7 Å
same,hydraulic radius,[5]; 20 wt % NapTS,2.7 Å
same,hydraulic radius,[5]; no hydrotrope (1 M KCl),3.3 Å
same,Dred (LSV),"[6]; 1 M KCl, no hydrotrope",10.53 × 10^–6 cm^2/s
same,standard rate constant k0 (LSV),"[6]; 1 M KCl, no hydrotrope",0.09 ± 0.07 cm/s
same,Dred (LSV),[6]; 20 wt % NaXS in 1 M KCl,6.63 × 10^–6 cm^2/s
same,standard rate constant k0 (LSV),[6]; 20 wt % NaXS in 1 M KCl,0.12 ± 0.11 cm/s
same,Dred (LSV),[6]; 20 wt % NapTS in 1 M KCl,8.53 × 10^–6 cm^2/s
same,standard rate constant k0 (LSV),[6]; 20 wt % NapTS in 1 M KCl,0.32 ± 0.33 cm/s
same,Dox (LSV),"[6]; 1 M KCl, no hydrotrope",6.03 × 10^–6 cm^2/s
same,Dox (LSV),[6]; 20 wt % NaXS in 1 M KCl,3.76 × 10^–6 cm^2/s
same,Dox (LSV),[6]; 20 wt % NapTS in 1 M KCl,4.40 × 10^–6 cm^2/s
same,formal reduction potential E0',"Cyclic voltammetry; 1 M KCl, no hydrotrope",0.59 ± 0.00 V vs Ag/AgCl and 0.59 V vs Ag/AgCl
same,Dred (CV),"Cyclic voltammetry; 1 M KCl, no hydrotrope",7.00 ± 0.24 × 10^–6 cm^2/s
same,standard rate constant k0 (CV),"Cyclic voltammetry; 1 M KCl, no hydrotrope, glassy carbon electrode",0.35 ± 0.14 cm/s
same,standard rate constant k0 (CV),Cyclic voltammetry; 20 wt % NaXS in 1 M KCl,0.48 ± 0.19 cm/s
same,Dred (CV),Cyclic voltammetry; 20 wt % NaXS in 1 M KCl,3.33 ± 0.04 × 10^–6 cm^2/s
same,formal reduction potential E0',"Cyclic voltammetry; 20 wt % NaXS in 1 M KCl, vs Ag/AgCl",0.59 ± 0.01 V
same,standard rate constant k0 (CV),Cyclic voltammetry; 20 wt % NapTS in 1 M KCl,0.95 ± 0.07 cm/s
same,Dred (CV),Cyclic voltammetry; 20 wt % NapTS in 1 M KCl,4.27 ± 0.14 × 10^–6 cm^2/s
same,formal reduction potential E0',"Cyclic voltammetry; 20 wt % NapTS in 1 M KCl, vs Ag/AgCl",0.59 ± 0.00 V
same,standard rate constant k0 (CV),Cyclic voltammetry; 20 wt % urea in 1 M KCl,0.78 ± 0.16 cm/s
same,Dred (CV),Cyclic voltammetry; 20 wt % urea in 1 M KCl,5.90 ± 0.07 × 10^–6 cm^2/s
same,formal reduction potential E0',"Cyclic voltammetry; 20 wt % urea in 1 M KCl, vs Ag/AgCl",0.59 ± 0.00 V
same,Dox (CV),"Cyclic voltammetry; 1 M KCl, no hydrotrope",6.82 ± 0.32 × 10^–6 cm^2/s
same,Dox (CV),Cyclic voltammetry; 20 wt % NaXS in 1 M KCl,3.50 ± 0.11 × 10^–6 cm^2/s
same,Dox (CV),Cyclic voltammetry; 20 wt % NapTS in 1 M KCl,4.92 ± 0.15 × 10^–6 cm^2/s
same,Dox (CV),Cyclic voltammetry; 20 wt % urea in 1 M KCl,5.55 ± 0.12 × 10^–6 cm^2/s
same,"Dred, previously reported",[7]; ref 11,29.5 × 10^–6 cm^2/s
same,"Dred, previously reported",[7]; ref 42,7.7 × 10^–6 cm^2/s
same,formal reduction potential E0',[7]; circumneutral pH,0.59 V vs Ag/AgCl
